From PubChem BioAssay
An excerpt weighted towards active compounds, which were near 1.6% of everything screened.
Rin1 Abl inh: human Rin1-Abl interaction inhibition. TR-FRET Rin1/Abl binding, biochemical. AID 588664. inhibition, % at 7.35 µM. 360,000 tested, 0.4% active. P00519+Q13671; in the data active = inhibition above about 5%, passing the limit was not always enough
Target sequence (P00519 whole entry, looked up): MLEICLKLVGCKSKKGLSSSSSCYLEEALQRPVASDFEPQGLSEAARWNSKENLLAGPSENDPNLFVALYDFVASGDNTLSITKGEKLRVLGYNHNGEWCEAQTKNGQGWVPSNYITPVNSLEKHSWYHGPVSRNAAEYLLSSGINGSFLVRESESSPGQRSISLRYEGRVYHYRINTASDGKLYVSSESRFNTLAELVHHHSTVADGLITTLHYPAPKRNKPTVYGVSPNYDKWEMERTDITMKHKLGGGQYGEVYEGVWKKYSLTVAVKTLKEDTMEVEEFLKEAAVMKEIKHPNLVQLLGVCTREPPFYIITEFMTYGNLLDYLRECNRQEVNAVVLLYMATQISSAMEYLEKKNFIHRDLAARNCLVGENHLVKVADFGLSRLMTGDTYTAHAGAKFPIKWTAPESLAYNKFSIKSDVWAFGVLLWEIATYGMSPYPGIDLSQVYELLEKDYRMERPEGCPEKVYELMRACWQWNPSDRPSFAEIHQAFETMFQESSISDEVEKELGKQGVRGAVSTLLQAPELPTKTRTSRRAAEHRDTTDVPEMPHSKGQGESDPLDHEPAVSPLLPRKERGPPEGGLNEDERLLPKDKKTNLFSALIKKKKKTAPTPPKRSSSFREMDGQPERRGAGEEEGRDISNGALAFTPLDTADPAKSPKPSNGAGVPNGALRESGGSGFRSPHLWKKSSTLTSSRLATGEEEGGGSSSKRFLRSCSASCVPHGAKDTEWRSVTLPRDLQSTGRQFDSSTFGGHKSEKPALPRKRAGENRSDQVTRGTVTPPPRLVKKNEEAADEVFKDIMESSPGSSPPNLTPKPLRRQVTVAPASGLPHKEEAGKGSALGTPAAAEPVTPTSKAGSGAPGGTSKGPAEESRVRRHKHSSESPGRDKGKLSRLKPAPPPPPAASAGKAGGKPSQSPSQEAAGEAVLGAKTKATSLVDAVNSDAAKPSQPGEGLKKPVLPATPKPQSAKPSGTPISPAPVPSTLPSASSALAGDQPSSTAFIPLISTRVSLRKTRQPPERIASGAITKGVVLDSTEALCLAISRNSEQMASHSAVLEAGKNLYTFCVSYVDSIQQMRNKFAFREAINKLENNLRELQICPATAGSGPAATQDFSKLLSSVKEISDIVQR
Target sequence (Q13671 whole entry, looked up): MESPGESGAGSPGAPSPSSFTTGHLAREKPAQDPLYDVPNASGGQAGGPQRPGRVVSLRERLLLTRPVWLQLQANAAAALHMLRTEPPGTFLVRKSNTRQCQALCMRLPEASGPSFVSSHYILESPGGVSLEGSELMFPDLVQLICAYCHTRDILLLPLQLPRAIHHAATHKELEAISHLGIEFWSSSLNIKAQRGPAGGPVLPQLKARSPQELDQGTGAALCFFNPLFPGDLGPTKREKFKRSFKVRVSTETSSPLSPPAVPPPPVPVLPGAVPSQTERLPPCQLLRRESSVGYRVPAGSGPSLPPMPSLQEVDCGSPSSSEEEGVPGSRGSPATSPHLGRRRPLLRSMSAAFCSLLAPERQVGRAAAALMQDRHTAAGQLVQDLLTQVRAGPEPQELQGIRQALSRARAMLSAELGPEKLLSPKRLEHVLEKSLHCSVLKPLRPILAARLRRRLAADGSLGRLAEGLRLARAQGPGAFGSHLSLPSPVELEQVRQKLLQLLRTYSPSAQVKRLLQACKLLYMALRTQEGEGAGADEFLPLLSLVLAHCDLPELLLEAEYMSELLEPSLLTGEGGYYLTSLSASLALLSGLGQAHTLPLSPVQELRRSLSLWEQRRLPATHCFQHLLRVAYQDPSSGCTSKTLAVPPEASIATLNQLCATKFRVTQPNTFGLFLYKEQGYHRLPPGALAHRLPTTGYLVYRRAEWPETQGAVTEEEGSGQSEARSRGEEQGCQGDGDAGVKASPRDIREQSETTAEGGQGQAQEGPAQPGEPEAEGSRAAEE
SKN-1 inh: blocks SKN-1 activity in C. elegans; C. elegans VP596 Pgst-4::GFP/RFP ratio, acrylamide-induced, 24 h; inhibition, % at 21.8 µM; 360,000 tested, 0.49% active;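 active = interference check ratio from 0.5 to 1.5 plus GFP to RFP signal ratio inhibition reaching or exceeding a fixed threshold, cut at about 30% in these data, passing the limit was not always enough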
Tb MetRS inh: Trypanosoma brucei MetRS inhibition; 360,000 tested, 0.4% active; purified T. brucei MetRS, ATP depletion, Kinase-Glo luminescence; AID 624268; inhibition, % at 11.9 µM;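 active = inhibition above a per-plate cutoff of the control wells' mean inhibition plus 3 SD, cut at about 5.5% in these data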;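 also: 0% = DMSO wells median and 100% = median of wells with control inhibitor compound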
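technique = Kinase-Glo luminescence, ATP depletion format | system = purified MetRS (methionyl-tRNA synthetase) enzyme from Trypanosoma brucei | timing = 15 min preincubation, 2 h reaction, all 25 °C | evaluation = percent inhibition versus plate control medians | dosing = single dose, 11.9 µM final nominal, 0.9% final DMSO | also added = substrates ATP, L-methionine and bulk Escherichia coli tRNA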
Arrestin-AP2 inh: human beta-arrestin and AP2 interaction inhibition; 340,000 tested, 0.31% active; FITC-arrestin peptide / GST-AP2 beads, flow cytometry; AP2 beta2 appendage carries R879A mutation; inhibition, % at 10 µM;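 active = inhibition above a set limit, near 3 SD of compounds lacking own fluorescence, cut at about 54% in these data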;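 also: plate controls were DMSO wells for no effect and 5 µM unlabelled arrestin peptide for full effect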
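Material – GST-tagged AP2 beta2-adaptin appendage (R879A) on 4 µm glutathione beads · Probe or stimulus – fluorescein-tagged arrestin peptide at 50 nM final · Timing – 12 min plus 1 h, RT · Detection – bead flow cytometry, FITC channel · Read-out basis – inhibition as reduced fluorescein signal on beads, percent · Medium – PBS plus Tween 20 (0.05%) and BSA (0.1%)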
MT1-MMP act inh: blocks activation of human MT1-MMP; P50281; HT1080 RFP-PRO-GFP cells, GFP/RFP ratio fluorescence, overnight; percent of plate control window, DMSO zero; GFP/RFP ratio change, % at 20 µM; 360,000 tested, 0.061% active; AID 651647;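 active = GFP/RFP ratio change of at least 30% with cell ATP level not reduced by more than half and red fluorescence within 50% of control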
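Assay system: HT1080 RFP-PRO-GFP cells. Benchmarks: DMSO vehicle wells and RFP-L50D-GFP reporter cell wells. Times: overnight cell settling, then overnight compound exposure, 37 °C, 5% CO2. Compound: 20 µM single dose, 1% DMSO. Read-out basis: GFP/RFP fluorescence ratio.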
Starred values were filed as active, the others as inactive.

How did CCCC1(C(=O)OCC)NC(c2ccc(N(C)C)cc2)C2C(=O)N(c3ccccc3)C(=O)C21 (stereo not given) do in these assays?
Rin1 Abl inh: -3.4; SKN-1 inh: 38.5*; Tb MetRS inh: 0.2; Arrestin-AP2 inh: 6.6; MT1-MMP act inh: 3.4

How did Cc1cc(NS(=O)(=O)c2ccc(NC(=O)c3cc(-c4cccnc4)nc4ccc(Cl)cc34)cc2)no1 do in these assays?
Rin1 Abl inh: -0.6; SKN-1 inh: 37.0*; Tb MetRS inh: -0.8; Arrestin-AP2 inh: 11.9; MT1-MMP act inh: 7.9

How did CC1(C)C(=Cc2ccccc2)C(=O)c2ccccc21 do in these assays?
Rin1 Abl inh: -5.2; SKN-1 inh: 40.6*; Tb MetRS inh: -0.4; MT1-MMP act inh: 0.0

How did O=C(Nc1ccccc1Cl)c1cc(C2CCCN(C(=O)c3cccc(O)c3)C2)on1 (stereo not given) do in these assays?
Rin1 Abl inh: 0.5; SKN-1 inh: 8.6; Tb MetRS inh: -0.1; MT1-MMP act inh: -1.4

How did Cc1cc(N2CCOCC2)nc2ccc(NC(=O)C3CCC(C)CC3)cc12 (stereo not given) do in these assays?
Rin1 Abl inh: -8.2; SKN-1 inh: 35.2*; Tb MetRS inh: 0.4; Arrestin-AP2 inh: -1.2; MT1-MMP act inh: 10.1

What do the screens show for `O=C(CN1C2=NCCN2c2ccccc21)c1ccc(Br)cc1`?
Rin1 Abl inh: 1.2; SKN-1 inh: -8.6; Tb MetRS inh: 5.9*; Arrestin-AP2 inh: -2.7; MT1-MMP act inh: -6.2

How did Clc1cccc(OCc2nc(-c3ccncc3)no2)c1 do in these assays?
Rin1 Abl inh: 3.8; SKN-1 inh: 47.6*; Tb MetRS inh: -0.1; Arrestin-AP2 inh: 2.2; MT1-MMP act inh: 1.1

Results for CC(C)CCOc1ccc(NC(=O)C2OC3OC(C)(C)OC3C3OC(C)(C)OC23)cc1 (stereo not given) ?
Rin1 Abl inh: 2.0; SKN-1 inh: 11.6; Tb MetRS inh: 0.5; Arrestin-AP2 inh: -7.8; MT1-MMP act inh: 3.4

Results for COC(=O)C[C@@H]1C=C[C@@H](NC(C)=O)[C@@H](CO)O1 ?
SKN-1 inh: 5.9; Tb MetRS inh: -0.6; MT1-MMP act inh: -1.1

Results for COc1ccc(-n2sc3c(c2=S)-c2cc(OC)ccc2NC3(C)C)cc1 ?
Rin1 Abl inh: 2.6; SKN-1 inh: 40.5*; Tb MetRS inh: -0.3; Arrestin-AP2 inh: -2.2; MT1-MMP act inh: 1.8

What do the screens show for `CCOc1cc(CNCCSc2nnnn2C)cc(Br)c1OCc1ccccc1F`?
Rin1 Abl inh: -1.2; SKN-1 inh: 39.1*; Tb MetRS inh: 0.1; Arrestin-AP2 inh: 10.5; MT1-MMP act inh: -2.1

What do the screens show for `O=C1NC[C@H](Cc2ccc(O)cc2)N(C[C@@H]2CCCN2C[C@H](Cc2ccccc2)N2C[C@H](Cc3ccc(O)cc3)N(CC3CCCCCC3)C(=O)C2=O)C1=O`?
SKN-1 inh: -5.7; Tb MetRS inh: -0.2; MT1-MMP act inh: -2.5

How did COc1ccc(-c2cn(-c3ccc(C)cc3)c(=O)n2CC(=O)Nc2ccc(OC)cc2OC)cc1 do in these assays?
Rin1 Abl inh: -0.2; SKN-1 inh: 37.9*; Tb MetRS inh: -0.7; Arrestin-AP2 inh: -2.2; MT1-MMP act inh: -0.4

What do the screens show for `CCOC(=O)C(Oc1ccc2c(-c3ccc(OC)cc3)cc(=O)oc2c1C)c1ccccc1` (stereo not given)?
Rin1 Abl inh: -2.2; SKN-1 inh: 35.8*; Tb MetRS inh: -0.3; Arrestin-AP2 inh: 4.7; MT1-MMP act inh: -13.0

How did O=C(Nc1ccc(F)cc1)C(CCc1ccccc1)N1CCN(Cc2c(F)cccc2Cl)CC1 (stereo not given) do in these assays?
SKN-1 inh: 7.6; Tb MetRS inh: -0.1; MT1-MMP act inh: -8.9

What do the screens show for `O=c1cc(CO)oc(C(Nc2ccccn2)c2ccc(F)cc2)c1O` (stereo not given)?
Rin1 Abl inh: 3.0; SKN-1 inh: 3.3; Tb MetRS inh: -0.7; Arrestin-AP2 inh: 29.8; MT1-MMP act inh: -2.9

How did O=C1/C(=C/c2cccs2)CCC/C1=C\c1cccs1 do in these assays?
Rin1 Abl inh: 2.2; SKN-1 inh: 38.5*; Tb MetRS inh: -0.3; Arrestin-AP2 inh: 3.0; MT1-MMP act inh: -9.8

What do the screens show for `COc1cccc(/C=C2\CC(C)Cc3c2nc2ccccc2c3C(=O)O)c1OC` (stereo not given)?
Rin1 Abl inh: 0.9; SKN-1 inh: 39.7*; Tb MetRS inh: 0.3; Arrestin-AP2 inh: 19.6; MT1-MMP act inh: 0.0

How did N/C(=N\OC(=O)c1ccc(Cl)cc1Cl)c1ccccn1 do in these assays?
Rin1 Abl inh: 4.1; SKN-1 inh: 52.2*; Tb MetRS inh: -0.7; Arrestin-AP2 inh: 2.7; MT1-MMP act inh: 1.3

What do the screens show for `CCCS(=O)(=O)N1CCCC(C(=O)NCc2cccnc2)C1` (stereo not given)?
Rin1 Abl inh: 1.2; SKN-1 inh: 4.5; Tb MetRS inh: -0.2; Arrestin-AP2 inh: 0.8; MT1-MMP act inh: 3.1

How did N=C1CCCC1C(=S)SCCC(N)=O (stereo not given) do in these assays?
Rin1 Abl inh: -0.8; SKN-1 inh: 13.9; Tb MetRS inh: 0.0; MT1-MMP act inh: -8.3

Results for COc1ccc(S(=O)(=O)N2CCCCC2)cc1NC(=O)C1CC1(Cl)Cl (stereo not given) ?
Rin1 Abl inh: -2.6; SKN-1 inh: 3.0; Tb MetRS inh: 0.1; MT1-MMP act inh: -0.9

What do the screens show for `CCn1c(SCC(=O)NCc2ccco2)nc2ccccc2c1=O`?
Rin1 Abl inh: 2.0; SKN-1 inh: -8.7; Tb MetRS inh: -0.2; Arrestin-AP2 inh: -22.8; MT1-MMP act inh: 0.9

How did CCC(C)[C@H]1CNC(=O)C(=O)N1CC1CCCCC1 (stereo not given in full) do in these assays?
SKN-1 inh: -0.2; Tb MetRS inh: -0.7; MT1-MMP act inh: 10.3

How did O=c1[nH]c(CN2CCCCC2)ccc1O do in these assays?
Rin1 Abl inh: 17.6*; SKN-1 inh: 22.3; Tb MetRS inh: -0.1; MT1-MMP act inh: -5.6

Results for Cc1nc(C(=O)O)nn1-c1ccc([N+](=O)[O-])cc1 ?
Rin1 Abl inh: -1.0; SKN-1 inh: 7.7; Tb MetRS inh: -0.3; Arrestin-AP2 inh: 17.5; MT1-MMP act inh: 3.6

What do the screens show for `CC1=NOC(=O)/C1=C/c1ccc(-c2ccc(Cl)cc2)o1`?
Rin1 Abl inh: 1.4; SKN-1 inh: 37.4*; Tb MetRS inh: 0.9; Arrestin-AP2 inh: 6.1; MT1-MMP act inh: -6.2

What do the screens show for `Clc1ccc(-c2nc(-c3cnccn3)no2)cc1`?
Rin1 Abl inh: -0.5; SKN-1 inh: 45.9*; Tb MetRS inh: -0.2; Arrestin-AP2 inh: 15.8; MT1-MMP act inh: 2.9

How did O=C(Nc1ccccc1)OCCCc1ccccc1 do in these assays?
Rin1 Abl inh: 1.7; SKN-1 inh: 35.3*; Tb MetRS inh: -0.2; Arrestin-AP2 inh: 8.1; MT1-MMP act inh: 1.6

Results for Cc1nccn1CC(=O)c1ccccc1 ?
Rin1 Abl inh: 6.1; SKN-1 inh: -10.0; Tb MetRS inh: -0.1; MT1-MMP act inh: 0.2

What do the screens show for `Cc1cc([N+](=O)[O-])ccc1NCc1ccccc1`?
Rin1 Abl inh: 4.1; SKN-1 inh: 36.9*; Tb MetRS inh: -0.1; Arrestin-AP2 inh: 7.6; MT1-MMP act inh: -1.3
